# Screening results: PubChem, The Scripps Research Institute Molecular Screening Center
# The list is not random: actives were taken first. Their share in the collection is about 4.2%.
# TAAR1 ag: human TAAR1 agonism. Q96RJ0. CHO RD-HGA16 TAAR1, Fluo-8 calcium fluorescence; vehicle wells 0%, saturating PEA agonist 100%. activation, % at 3 µM. hit rate 0.99% among 360,000. AID 624467;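 active = activation above the mean activation of all test compounds in the run plus 3 SD, cut at about 38% in these data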
# Target sequence (Q96RJ0 whole entry, looked up): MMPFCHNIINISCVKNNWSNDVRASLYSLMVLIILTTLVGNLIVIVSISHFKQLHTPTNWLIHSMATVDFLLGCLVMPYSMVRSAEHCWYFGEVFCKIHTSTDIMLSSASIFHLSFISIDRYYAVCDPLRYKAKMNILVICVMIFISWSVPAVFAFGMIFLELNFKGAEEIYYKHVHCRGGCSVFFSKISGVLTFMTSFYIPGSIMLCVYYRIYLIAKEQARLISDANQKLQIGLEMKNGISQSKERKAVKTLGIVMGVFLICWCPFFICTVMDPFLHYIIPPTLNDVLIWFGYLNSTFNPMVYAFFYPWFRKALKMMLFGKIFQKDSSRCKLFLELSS
#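 Assay system: CHO-derived RD-HGA16 cells with stable Gα16 and human TAAR1; timing: 17-24 h seeding, 75 min 37 °C dye, 30 min RT; read-out: % activation from peak over basal fluorescence ratio, DMSO-to-PEA scaled; measured by: kinetic Fluo-8 calcium fluorescence; benchmarks: low control DMSO, high control PEA (EC100); doses: 3 µM single concentration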
# TAAR1 antagonist: antagonists of human TAAR1; CHO RD-HGA16 TAAR1, Fluo-8 calcium fluorescence, antagonist; inhibition, % at 3 µM; Q96RJ0; hit rate 1.5% among 360,000;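 active = inhibition above a per-plate cutoff, the mean inhibition of test compounds on that plate plus 3 SD, cut at about 49% in these data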
#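 System: CHO RD-HGA16 cells bearing hTAAR1. Reagent: EC80 β-phenethylamine stimulus. Schedule: seeding 17-24 h prior, 75-min 37 °C, 30-min RT dye loading. Signal: Fluo-8 intracellular calcium dye fluorescence, real-time kinetic reads. Read-out: % inhibition from peak post-agonist over basal fluorescence ratio. Benchmarks: vehicle wells and EC80 agonist wells. Replicates: n of 1.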
# GalR3 antagonist: blocks the human galanin receptor 3; O60755; HEK293 GalR3-CNG cAMP membrane potential fluorescence; galR3 body fused to GalR1 C-terminus; inhibition, % at 3 µM; hit rate 0.44% among 360,000;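 active = inhibition above the screen-wide average plus 3 SD, cut at about 13% in these data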;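 note: forskolin and galanin both at EC90 stimulate the cells; cAMP rise reported by CNG channel membrane potential dye signal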
# Target sequence (O60755 1-299 limits assumed): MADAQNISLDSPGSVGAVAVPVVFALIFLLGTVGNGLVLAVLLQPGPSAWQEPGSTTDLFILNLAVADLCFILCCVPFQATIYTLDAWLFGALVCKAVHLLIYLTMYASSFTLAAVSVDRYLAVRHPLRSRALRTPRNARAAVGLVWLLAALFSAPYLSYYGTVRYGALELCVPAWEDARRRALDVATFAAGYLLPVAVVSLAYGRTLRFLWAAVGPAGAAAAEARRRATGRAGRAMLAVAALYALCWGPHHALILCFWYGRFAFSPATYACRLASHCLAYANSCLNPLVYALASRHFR
# CHO parental Ca: counter-screen: ATP calcium response change in parental CHO cells. parental CHO-K1, ATP-induced calcium, Fluo-8 fluorescence. inhibition, % at 5.6 µM. hit rate 0.63% among 330,000. AID 463079;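 active = inhibition above that plate's mean sample inhibition plus 3 SD, cut at about 26% in these data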
#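 Assay system: untransfected parental CHO cell line. Also added: ATP agonist challenge. Dosing: one dose, 5.6 µM nominal. Measured by: Fluo-8 fluorescence. Read-out: % inhibition. Benchmarks: ATP wells versus no-ATP DMSO wells. Repeats: no replicates.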
# OX1R antag-1: blocks the human orexin 1 receptor; hit rate 0.43% among 330,000; CHO/OX1R cells, Fluo-8 calcium fluorescence, orexin A; inhibition, % at 5 µM;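 active = inhibition above its plate's threshold, mean inhibition of all tested compounds on the plate plus 3 SD, cut at about 37% in these data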
# OX1R antag-2: blocks the human orexin 1 receptor | hit rate 1.8% among 330,000 | inhibition, % at 6.6 µM | OX1R-expressing cells, FRET antagonist read-out | AID 485270; in the data active = inhibition mostly above about 38%, no sharp cut-off; inactive = mostly below about 40%
# Hits are given with their value; n = inactive; x = no result shown.
SMILES,TAAR1 ag,TAAR1 antagonist,GalR3 antagonist,CHO parental Ca,OX1R antag-1,OX1R antag-2
Cc1ccc(NC(=O)CCNC(=O)Nc2ccccc2)cc1S(=O)(=O)N(C)C,n,n,n,n,n,n
COc1ccc(S(=O)(=O)N2CCOC2CNC(=O)C(=O)NCCc2ccccc2OC)cc1C (configuration not stated),n,n,x,n,n,n
Cc1ccc(S(=O)(=O)N2CCCC(C(=O)NCc3ccccn3)C2)cc1 (configuration not stated),n,n,n,n,n,n
COc1cccc(N2CCN(c3ccc(N4C(=O)CCC4=O)cc3[N+](=O)[O-])CC2)c1,n,n,n,33,n,n
COc1cccc(CNC(=O)c2cc(S(=O)(=O)N3CCOCC3)cn2C)c1,n,n,x,n,n,n
CCOc1ccc(NC(=O)CN(C)C(=O)c2cc(-c3ccc(OC)cc3)nc3ccccc23)cc1OCC,n,56,n,n,n,n
COc1ccc(Cl)cc1NC(=O)CSc1nnc(Cn2c(=O)sc3ccccc32)n1C,n,n,n,n,n,n
COc1ccc(N2CCn3c2nc2c3c(=O)n(CCCc3ccccc3)c(=O)n2C)c(OC)c1,n,n,n,55.1,n,n
O=C(NN1CCOCC1)c1cnn2c(C(F)F)cc(-c3ccccc3)nc12,n,n,n,n,n,40
O=C1N=C(N2C=CC(=C3C=CNC=C3)C=C2)/C(=C/N=NC(=O)c2ccccc2)S1,n,n,n,n,n,80
CCOc1c(O)ccc(/C=C2\SC(=S)NC2=O)c1[N+](=O)[O-],n,n,n,n,n,50
O=[N+]([O-])c1cc(Oc2cccnc2)cc([N+](=O)[O-])c1,n,n,n,n,n,75
Cn1nc(C(C)(C)C)cc1C(=O)N1CCCC(c2cc(C(=O)NCc3ccccc3)no2)C1 (configuration not stated),n,n,n,x,x,x
COc1ccc(OC)c(C(=O)NC2CCSc3ccccc32)c1 (configuration not stated),n,n,n,n,n,47.1
COC(=O)C1=CO[C@@H](OC2OC(CO)C(O)C(O)C2O)[C@@H]2C(CO)=CC[C@H]12 (some centres not stated),n,n,n,n,n,n
Cc1cc(NC(=O)CSc2nc3c(c(=O)n(C)c(=O)n3C)n2C(C)C)no1,n,n,n,n,n,n
N#Cc1nc(Cc2ccccc2)oc1N1CCCC1,n,n,n,n,n,n
O=C(CSc1nnc2ccccn12)NC(=O)c1cccc([N+](=O)[O-])c1,n,n,n,n,n,43
c1ccc(CN2c3ccccc3-c3nc4ccccc4n3C2c2ccccn2)cc1 (configuration not stated),n,55,n,n,n,n
COc1ccccc1NC(=O)CCN1CCN(Cc2ccccc2)CC1,n,n,n,n,n,n
C=CCC[C@H](Cc1ccc(F)cc1)C(=O)OC[C@@H](Cc1c[nH]c2ccccc12)NC(=O)[C@@H](CC=C)CC(=O)N(CCO)Cc1ccccc1,n,51,n,n,n,n
O=c1oc2ccccc2cc1-c1nc(-c2cccs2)cs1,n,n,n,n,n,51
C=CC[C@H](CC(=O)N(CCO)Cc1ccccc1)C(=O)N[C@H](COC(=O)[C@@H](CC=C)Cc1ccc(F)cc1)Cc1ccccc1,n,52,n,n,n,n
COc1ccc(OC)c(NC(=O)CSc2ncnc3c2cnn3-c2ccccc2Cl)c1,x,x,x,53,52,n
CCOC(=O)C1(Cc2ccccc2)CCN(Cc2cccc3c2OCO3)CC1,n,n,n,n,n,72
SMILES,TAAR1 ag,TAAR1 antagonist,GalR3 antagonist,CHO parental Ca,OX1R antag-1,OX1R antag-2
CC1(c2ccc([N+](=O)[O-])cc2)NC(=O)N(CC(=O)Nc2cccnc2Cl)C1=O (configuration not stated),57,n,n,n,n,n
CC(NCC(O)COC1CCC(C(C)(C)C)CC1)c1ccccc1 (configuration not stated),44,n,n,n,n,n
CCN1C(=O)[C@H]2[C@@H](c3ccc(OC)cc3)N[C@]3(CCCN(CCC(C)C)C3=O)[C@H]2C1=O,n,n,n,x,x,x
CCc1ccc(CNC(=O)CCCn2c(=O)c3cccn3c3cccnc32)cc1,n,n,n,n,n,n
CCn1c(Cc2ccccc2)nnc1SCC(=O)Nc1nc2ccccc2s1,n,n,n,n,n,n
COc1ccc2c(c1)[nH]c1c(N3CCN(Cc4ccc5c(c4)OCO5)CC3)ncnc12,n,n,n,n,n,49.0
COc1cccc(CNC(=O)COc2cc3c(c4oc(=O)cc(C)c24)CCC(C)(C)O3)c1,n,58,n,n,n,n
Cc1ccc(S(=O)(=O)Oc2ccccc2/C=C2/SC(=O)NC2=O)cc1,n,n,n,n,n,38
Cc1cc(/C=N\NC(=O)CC(=O)NC2CCCCC2)c(C)n1-c1cccc(Cl)c1Cl,n,n,n,n,n,n
COc1ccc(C(=O)Nc2ccccc2C(=O)NCc2ccco2)cc1OC,n,54,n,n,n,n
COc1ccc(OC)c(CNn2c(-c3ccccc3F)nc3ccccc3c2=O)c1,n,n,n,n,n,n
Cc1c(C(=O)NC(C)c2ccccc2)c(-c2ccccc2)nn1-c1ccccc1 (configuration not stated),n,n,n,n,n,n
CC(=O)NC(C)(c1ccccc1)c1nc(-c2cccc(C#N)c2)cs1 (configuration not stated),n,n,n,x,x,x
N#Cc1nc(-c2ccco2)oc1N1CCN(C(c2ccccc2)c2ccccc2)CC1,n,n,n,n,n,n
Cc1ccc(C(=O)OCC(=O)NC(=O)NCc2ccccc2)cc1C,n,50,n,n,n,n
FC(F)(F)c1nc(NCc2cccnc2)c2ccccc2n1,n,n,n,n,n,n
CCCCN1CC(COCc2ccccc2)Oc2cccc(OCCN3C(=O)[C@@H]4[C@H](C3=O)C3C=C[C@H]4C3)c2S1(=O)=O (some centres not stated),n,70,n,x,x,x
O=C(CN1CCOCC1)Nc1cccc(Cl)c1Cl,n,n,n,n,n,n
COc1ccccc1OC(=O)Cc1cccc2ccccc12,x,x,x,n,n,n
COc1ccccc1C(=O)Nc1cccc2cccnc12,n,n,n,n,n,73
O=C(Nc1nccs1)c1ccc2ccccc2n1,n,n,n,n,n,70.9
O=C(CSCc1ccccc1)Nc1cccc(C(=O)Nc2ccc(C(=O)O)cc2)c1,n,n,n,n,n,n
Cc1cc(C(C)(C)C)cc(C)c1CC1=NCCN1,n,n,n,n,n,n
COC(=O)C1=C(C)N(C)C(=NCC2CC2)NC1c1ccccc1 (configuration not stated),n,n,n,x,x,x
Cn1c(=NC(=O)CCl)sc2ccccc21,n,n,n,n,n,n
CCOc1ncccc1C(=O)NCc1ccccc1F,n,n,n,n,n,n
Cc1ccc(C2c3[nH]c4ccccc4c3C[C@H]3C(=O)N(c4ccccc4C(=O)N4CCC(C(=O)O)CC4)C(=O)N23)cc1 (some centres not stated),n,n,n,n,n,n
CC1CN(c2ccc([N+](=O)[O-])c(NCCOc3ccc(Cl)cc3)c2)CC(C)N1 (configuration not stated),n,n,n,x,x,x
O=C(CNC(=O)c1ccc(Br)o1)NCc1ccccc1Cl,n,n,n,x,x,x
COc1ccc(OC)c(NC(=O)c2nc(S(=O)(=O)Cc3ccccc3)ncc2Cl)c1,n,52,n,n,n,n
